# Reference: ChEMBL document CHEMBL1155986, “Discovery of 4H-pyrazolo[1,5-a]pyrimidin-7-ones as potent inhibitors of hepatitis C virus polymerase” (Bioorg Med Chem Lett, 2009)
# How the values were obtained:
# [1] = Inhibition of HCV NS5B deltaC55 polymerase assessed as [3H]GTP incorporation after 50 min by scintillation proximity assay; set-up: species or system Hepacivirus hominis
# Procedure, shortened: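 NS5B Δ55 construct (6 nM) with biotinylated oligoG12/polyC template/primer, [3H]-GTP and unlabelled GTP, in 20 mM HEPES pH 7.3, 7.5 mM DTT, 10 mM MgCl2, 60 mM NaCl, BSA and RNasIN. Reactions ran 50 min at room temperature, were stopped with streptavidin SPA beads containing 100 mM EDTA, and were scintillation counted. IC50 came from single experiments over 11 twofold dilutions, accepted only if the positive internal control fell within its SD range.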
# [2] = Inhibition of HCV NS5B deltaC21 polymerase assessed as [3H]GTP incorporation after 3 hrs by scintillation proximity assay; set-up: species or system Hepacivirus hominis
# Procedure, shortened: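 Scintillation proximity assay with the NS5B Δ21 construct at 50 nM, using a polyC/oligoG template/primer with raised GTP and [3H]-GTP levels. The reaction ran 3 h at room temperature, and labelled GTP incorporation was read by scintillation counting.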
# Hepatitis C virus = experiment: Antiviral activity against HCV by cell-based replicon assay; format: functional, Hepacivirus hominis
SMILES,IC50 [1] [nM],IC50 [2],IC50 ([2]; read-out: IC50) [nM],Activity (Hepatitis C virus) [µM]
O=C(O)c1cc2[nH]c(-c3ccc(Oc4cccc(Cl)c4)cc3)c(C3CCCCC3)c(=O)n2n1,3300,Not Active,,
O=C(O)c1cc2[nH]c(-c3ccc(OCc4cccc(OC(F)(F)F)c4)cc3)c(C3CCCCC3)c(=O)n2n1,2200,,1500,
O=C(O)c1cc2[nH]c(-c3cccs3)c(C3CCCCC3)c(=O)n2n1,6400,,1100,
COC(=O)[C@H](Cc1c[nH]c2ccccc12)NC(=O)c1cc2[nH]c(-c3ccco3)c(C3CCCCC3)c(=O)n2n1,,,270,
CC(C)Cc1c(-c2ccc(OCc3ccccc3)cc2)[nH]c2cc(C(=O)O)nn2c1=O,15000,,9500,
O=C(NS(=O)(=O)Cc1ccccc1)c1cc2[nH]c(-c3ccco3)c(C3CCCCC3)c(=O)n2n1,,,180,
C=CCc1c(-c2ccc(OCc3ccccc3)cc2)[nH]c2cc(C(=O)O)nn2c1=O,> 50000,,> 12500,
COc1ccc(-c2[nH]c3cc(C(=O)O)nn3c(=O)c2C2CCCCC2)cc1,3900,Not Active,,
O=C(O)c1cc2[nH]c(-c3ccc(OCc4ccccc4)cc3)c(CC3CCCCC3)c(=O)n2n1,3800,,400,
O=C(O)c1cc2[nH]c(-c3ccc(OCc4ccccc4)cc3)c(CCCc3ccccc3)c(=O)n2n1,5900,,2500,
O=C(O)c1cc2[nH]c(-c3ccc(Cc4ccccc4)cc3)c(C3CCCCC3)c(=O)n2n1,4000,,2600,
O=C(O)c1cc2[nH]c(-c3ccc(Oc4ccccc4)cc3)c(C3CCCCC3)c(=O)n2n1,6300,Not Active,,
CC(C)=CCCc1c(-c2ccc(OCc3ccccc3)cc2)[nH]c2cc(C(=O)O)nn2c1=O,10000,,3500,
O=C(O)c1cc2[nH]c(-c3ccc(OCc4ccccc4)cc3)c(CC3CCCO3)c(=O)n2n1 (stereo not drawn),> 12500,,10000,
O=C(N[C@@H](Cc1c[nH]c2ccccc12)C(=O)O)c1cc2[nH]c(-c3cccc(F)c3)c(C3CCCCC3)c(=O)n2n1,,,230,
O=C(N[C@@H](Cc1c[nH]cn1)C(=O)O)c1cc2[nH]c(-c3ccco3)c(C3CCCCC3)c(=O)n2n1,,,640,
O=C(N[C@@H](Cc1c[nH]c2ccccc12)C(=O)O)c1cc2[nH]c(-c3ccco3)c(C3CCCCC3)c(=O)n2n1,,,50,50
O=C(N[C@H](C(=O)O)c1ccc(O)cc1)c1cc2[nH]c(-c3ccco3)c(C3CCCCC3)c(=O)n2n1,,,200,
C=CCCc1c(-c2ccc(OCc3ccccc3)cc2)[nH]c2cc(C(=O)O)nn2c1=O,15000,,6700,
O=C(N[C@@H](Cc1c[nH]c2ccccc12)C(=O)O)c1cc2[nH]c(-c3cccs3)c(C3CCCCC3)c(=O)n2n1,,,200,

SMILES,IC50 [1] [nM],IC50 [2],IC50 ([2]; read-out: IC50) [nM],Activity (Hepatitis C virus) [µM]
COc1cccc(COc2ccc(-c3[nH]c4cc(C(=O)O)nn4c(=O)c3C3CCCCC3)cc2)c1,1200,,1000,
O=C(O)c1cc2[nH]c(-c3ccc(OCc4ccccc4)cc3)c(CCC3CCCCC3)c(=O)n2n1,600,,170,
O=C(N[C@H](Cc1ccc(O)cc1)C(=O)O)c1cc2[nH]c(-c3ccco3)c(C3CCCCC3)c(=O)n2n1,,,300,
O=C(N[C@@H](Cc1ccc(O)cc1)C(=O)O)c1cc2[nH]c(-c3ccco3)c(C3CCCCC3)c(=O)n2n1,,,70,
O=C(O)c1cc2[nH]c(-c3ccco3)c(C3CCCCC3)c(=O)n2n1,2800,,290,
O=C(O)c1cc2[nH]c(-c3ccc(-c4ccccc4)cc3)c(C3CCCCC3)c(=O)n2n1,3300,,3100,
COc1cccc(Oc2ccc(-c3[nH]c4cc(C(=O)O)nn4c(=O)c3C3CCCCC3)cc2)c1,900,Not Active,,
CC(C)CCc1c(-c2ccc(OCc3ccccc3)cc2)[nH]c2cc(C(=O)O)nn2c1=O,5800,,1500,
O=C(O)c1cc2[nH]c(-c3ccc(OCc4ccccc4)cc3)c(Cc3ccccc3)c(=O)n2n1,8900,,4200,
O=C(O)c1cc2[nH]c(-c3ccc(OCc4ccccc4)cc3)c(CCc3ccccc3)c(=O)n2n1,2200,,1200,
O=C(N[C@@H](Cc1ccc(O)cc1)C(=O)O)c1cc2[nH]c(-c3cccc(F)c3)c(C3CCCCC3)c(=O)n2n1,,,680,
O=C(O)c1cc2[nH]c(-c3ccc(Oc4cccc(C(F)(F)F)c4)cc3)c(C3CCCCC3)c(=O)n2n1,930,Not Active,,
O=C(O)c1cc2[nH]c(-c3ccc(OCc4ccccc4)cc3)c(-c3ccccc3)c(=O)n2n1,> 50000,,> 12500,
COCCc1c(-c2ccc(OCc3ccccc3)cc2)[nH]c2cc(C(=O)O)nn2c1=O,13000,,3700,
O=C(O)c1cc2[nH]c(-c3ccc(OCc4cccc(C(F)(F)F)c4)cc3)c(C3CCCCC3)c(=O)n2n1,1800,,900,
O=C(O)c1cc2[nH]c(-c3ccc(OCc4ccccc4)cc3)c(CC3CCC3)c(=O)n2n1,8800,,2800,
O=C(O)c1cc2[nH]c(-c3ccc(OCc4ccccc4)cc3)c(C3CCCCC3)c(=O)n2n1,1500,,1000,
O=C(N[C@@H](Cc1c[nH]c2ccccc12)C(=O)O)c1cc2[nH]c(-c3ccoc3)c(C3CCCCC3)c(=O)n2n1,,,60,
O=C(O)c1cc2[nH]c(-c3cccc(F)c3)c(C3CCCCC3)c(=O)n2n1,2300,,380,
